RGS4 pot: RGS4 potentiation or activation | HEK293 M3R/inducible RGS4, carbachol calcium flux Fluo4; active compounds read low | B-score at 10 µM | 310,000 compounds, 0.92% hits;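 active means B-score of the integrated calcium signal more than 4 SD below the library mean, with starting fluorescence not abnormally high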;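 further: negative B-score means reduced calcium response which marks RGS4 activation or potentiation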
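Material: Inducible-RGS4 HEK293 cells carrying M3 receptor; also added: carbachol at ECmax as muscarinic agonist stimulus; incubation: compound preincubation 20 min at room temperature before agonist; signal: Fluo4-AM (2 µM) calcium-flux fluorescence, kinetic read; measure: integrated calcium ratio converted to B score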
MrgX1 agonist: agonists of human MrgX1 receptor. B-score at 10 µM. Q96LB2. 310,000 compounds, 0.44% hits. MrgX1-HEK293 cells, Fluo-4 calcium fluorescence, agonist mode; active compounds read high;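 active means calcium response B-score plate-corrected fluorescence ratio at least 3 library SD, with starting fluorescence B-score inside 5 SD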
Target sequence (Q96LB2 whole entry, looked up): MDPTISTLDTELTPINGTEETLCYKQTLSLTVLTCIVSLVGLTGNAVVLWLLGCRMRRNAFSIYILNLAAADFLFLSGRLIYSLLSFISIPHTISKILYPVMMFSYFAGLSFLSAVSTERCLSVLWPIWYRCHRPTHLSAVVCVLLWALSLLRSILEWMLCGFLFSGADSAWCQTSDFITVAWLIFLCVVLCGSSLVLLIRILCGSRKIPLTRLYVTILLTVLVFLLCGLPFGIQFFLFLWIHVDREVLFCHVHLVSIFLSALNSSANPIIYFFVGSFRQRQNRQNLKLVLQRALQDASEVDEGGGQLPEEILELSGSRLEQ
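Material: HEK293 cells stably expressing human MrgX1 receptor | Quantity: 15,000 cells per well | Times: Cells plated overnight, dye loaded 0.5 h 37 °C, 0.5 h room temperature | Measured by: Kinetic Fluo-4 NW fluorescence of intracellular calcium | Control set: Positive and negative controls per plate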
MrgX1 PAM: allosterically activates human MrgX1 receptor signaling. Q96LB2. MrgX1-HEK293, Fluo-4 calcium flux, FDSS; active compounds read high. B-score at 10 µM. 310,000 compounds, 0.63% hits. AID 588675;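 active means plate-corrected calcium response at least 3 library SD above typical, normal starting fluorescence, not activating the receptor alone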;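 further: compound read alongside a low EC10 to EC30 dose of BAM8-22 agonist; peak minus trough fluorescence over baseline measured at the second addition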
MrgX1 antag: blocks BAM8-22 activation of human MrgX1 receptor; MRGX1-HEK293 calcium flux, Fluo-4, BAM8-22 antagonism; active compounds read low; B-score at 10 µM; 310,000 compounds, 1.3% hits; AID 588676;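 active means calcium-response B-score plate-corrected more than 3 library SD below zero, starting fluorescence within 5 deviations, no agonist response on first addition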;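 further: peak minus trough fluorescence over baseline after final BAM8-22 challenge near maximal dose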
RGS4 inh: inhibitors of human RGS4; P49798; HEK293 M3R/RGS4 inducible, Fluo-4 calcium flux; active compounds read high; triggered by carbachol at its EC20; B-score at 10 µM; 310,000 compounds, 0.45% hits; AID 463165;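 active means B-score, a plate-corrected calcium signal, over three deviations above library mean, with baseline fluorescence within five deviations of library mean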;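 further: RGS4 expression induced by doxycycline in cells with stable M3 receptor; B-score is computed from the integrated fluorescence ratio over baseline after carbachol; higher B-score means a larger calcium signal and so more RGS4 inhibition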
Target sequence (P49798 whole entry, looked up): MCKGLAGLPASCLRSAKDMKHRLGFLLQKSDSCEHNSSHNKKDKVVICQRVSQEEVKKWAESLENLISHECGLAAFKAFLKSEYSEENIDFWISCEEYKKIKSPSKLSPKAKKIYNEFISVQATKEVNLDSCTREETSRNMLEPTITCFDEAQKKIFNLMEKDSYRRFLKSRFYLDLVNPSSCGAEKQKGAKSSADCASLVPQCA
MrgX1 antag conf: human MrgX1 receptor antagonism, re-confirmation screen; shares compounds with MrgX1 antag; MrgX1-HEK293, BAM8-22 calcium flux, Fluo-4; active compounds read low; remaining BAM8-22 calcium response % of control (active compounds read low), % at 10 µM; 2,300 compounds, 19% hits;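 active means remaining agonist calcium response no higher than 100% minus 3 SD of agonist-only control wells, with starting fluorescence near control levels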;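 further: agonist BAM8-22 given at a near maximal EC90 to ECmax level; peak minus minimum fluorescence divided by baseline after agonist addition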
HEK293 Ca flux: activity in parental HEK293 cells lacking MrgX1; Fluo-4 calcium fluorescence, FDSS; shares compounds with MrgX1 antag; fluorescence ratio F(max-min)/F0 at 10 µM; 4,000 compounds, 2% hits;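 active means duplicate-averaged calcium fluorescence ratio at least three times the standard deviation of buffer wells, a nonspecific response in parental cells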
HEK293 Ca counter: activity in parental HEK293 cells without MrgX1; 4,000 compounds, 0.4% hits; parental HEK293 calcium flux, Fluo-4 fluorescence ratio; active compounds read high; fluorescence ratio F(max-min)/F0 at 10 µM; shares compounds with MrgX1 antag; AID 624114;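 active means calcium fluorescence ratio, averaged over duplicates, at least 3 SD of the buffer-well ratio, meaning a nonspecific response in receptor-free cells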;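 further: untransfected parental HEK293 lacking MrgX1 used as counterscreen for MrgX1 allosteric activators; fluorescence change taken during the second addition on a kinetic imager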
HEK293 Ca cntr2: MrgX1 activator counter-screen hit in parental HEK293 cells; Fluo-4 calcium fluorescence (FDSS); active compounds read high; AID 624115; shares compounds with MrgX1 antag; fluorescence ratio F(max-min)/F0 at 10 µM; 4,000 compounds, 8.7% hits;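 active means calcium fluorescence ratio at least three times the spread of buffer wells, meaning a non-specific response in parental cells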
* marks the source's active call; other numbers are inactive results; i = inactive; / = no result given. Compounds with a hit are over-represented: about 3.5% of the library has one in this group of screens.

SMILES | RGS4 pot | MrgX1 agonist | MrgX1 PAM | MrgX1 antag | RGS4 inh | MrgX1 antag conf | HEK293 Ca flux | HEK293 Ca counter | HEK293 Ca cntr2
Cc1ccc2[nH]c3c(c2c1)CCc1cn[nH]c1-3 | i | i | i | -4.87* | i | i | i | i | i
O=C(CCc1nc(-c2cccs2)no1)Nc1cnc2ccccc2c1 | i | i | i | -5.56* | i | 83.9%* | i | i | i
Cc1ccc(C)c(N(C(=O)c2snc(C(N)=O)c2N)C(C(=O)NCC2CCCO2)c2cccs2)c1 (stereo not drawn) | i | i | i | i | i | / | / | / | /
O=C(NCCCN1CCOCC1)c1cccs1 | / | i | i | -8.79* | / | 79.2%* | i | i | i
O=C(COC(=O)COc1ccccc1)NCCc1ccccc1 | i | i | i | -5.18* | i | i | i | i | i
O=C(O)c1ccc(N2CCc3ccccc32)c([N+](=O)[O-])c1 | i | i | i | i | i | / | / | / | /
CSC1=NCCN1C(=O)c1c(-c2ccccc2Cl)noc1C | i | i | i | -6.87* | i | i | i | i | i
COc1ccccc1NC(=O)c1ccc2nc(C)c(C)nc2c1 | i | i | i | -8.11* | i | i | i | i | i
O=C(COc1ccc(Cl)cc1)NCCc1ccccn1 | i | i | i | -5.23* | i | 84.7%* | i | i | i
Cc1ccc(-c2nc3ccccc3nc2-c2ccccc2)cc1 | i | i | i | i | i | / | / | / | /
CCN1C(=O)c2cccc3c(S(=O)(=O)Nc4ccccc4)ccc1c23 | i | i | i | -6.86* | i | i | i | i | i
CN(CCO)c1c2c(nc3cc(-c4cccc(F)c4)nn13)CCCC2 | i | i | i | -9.59* | i | i | i | i | i
CCn1cc([N+](=O)[O-])c(C(=O)Nc2nc(-c3ccc(C)cc3)c(C)s2)n1 | i | i | i | -9.97* | i | i | i | i | i
N#Cc1cc([N+](=O)[O-])ccc1NC(=O)COC(=O)CC1CCCC1 | i | i | i | i | i | / | / | / | /
CSc1nc(S(=O)(=O)c2ccc(C)cc2)c(Cl)s1 | i | i | i | i | i | / | / | / | /
Cc1cccc(CNC(=O)Cn2ccc3cc(S(=O)(=O)N4CCCC4)ccc32)c1 | i | i | i | -6.79* | i | i | i | i | i
Nc1cc(=O)[nH]c(SCc2nnnn2-c2ccc(Cl)cc2)n1 | i | i | i | -6.87* | i | i | i | i | i
COc1ccc(/C=C2\N=C(SC)N(c3ccccc3OC)C2=O)cc1 | i | i | i | i | i | / | / | / | /
O=C(NCc1cccs1)c1ccccc1F | i | i | i | -6.2* | i | i | i | i | i
CCc1nc(CN2CCCC(C(=O)c3ccc4c5c(cccc35)CC4)C2)c(C)[nH]1 (stereo not drawn) | i | i | i | i | i | / | / | / | /
O=C(c1ccc(Cl)c(NC2=NC3CS(=O)(=O)CC3S2)c1)N1CCN(c2ccccc2)CC1 (stereo not drawn) | i | i | i | i | i | / | / | / | /
O=c1cc(-c2ccccc2)c2ccc(O)c(CN3CCCCC3)c2o1 | i | i | i | i | i | / | / | / | /
CCOc1ncccc1C(=O)Nc1nnc(C)s1 | i | i | i | -4.77* | i | i | i | i | i
O=C(c1ccco1)N1CCN(C(=O)c2cc(-c3ccncc3)nc3ccc(Br)cc23)CC1 | i | i | i | i | i | / | / | / | /
CSc1nc2ccccc2n1CC(=O)Nc1cc(C(F)(F)F)ccc1N1CCOCC1 | i | i | i | i | i | / | / | / | /
SMILES | RGS4 pot | MrgX1 agonist | MrgX1 PAM | MrgX1 antag | RGS4 inh | MrgX1 antag conf | HEK293 Ca flux | HEK293 Ca counter | HEK293 Ca cntr2
NC(=O)c1sc2nc(-c3cccs3)ccc2c1N | i | i | i | i | i | / | / | / | /
COc1ccccc1NS(=O)(=O)c1cccc(C(=O)N2CCCCCCC2)c1 | i | i | i | i | i | / | / | / | /
NC(=O)COC(=O)CSc1ccc2ccccc2c1 | i | i | i | i | i | / | / | / | /
Cc1cccc(OCCCC(=O)NC2CCCCC2)c1 | i | i | i | -6.74* | i | i | i | i | i
COc1cccc(CNC(=O)Cn2cccc2)c1 | i | i | i | -9.8* | i | 81.4%* | i | i | i
CCc1ccc(N(C(=O)c2csnn2)C(C(=O)NC(C)(C)C)c2cccnc2)cc1 (stereo not drawn) | i | i | i | i | i | / | / | / | /
Cc1cc(F)ccc1NC(=O)c1cc(S(=O)(=O)N2CCc3ccccc32)cn1C | i | i | i | -5.27* | i | i | i | i | i
COCCCNC(=S)N1CCN(c2nc(C)nc3sc4c(c23)CCCC4)CC1 | i | i | i | -6.57* | i | i | i | i | i
CCOc1ccc(C2=NNC(c3cccs3)=Nc3ccc(OCC)cc32)cc1 | i | i | i | i | i | / | / | / | /
Nc1c(C(=O)NCc2ccco2)c2nc3ccccc3nc2n1CCc1ccccc1F | i | i | i | -7.51* | i | i | i | i | i
Cc1ccc2nc(-c3ccc(NC(=O)CSc4ccccc4)cc3)[nH]c2c1 | i | i | i | -5.26* | i | i | i | i | i
CN1CCN(S(=O)(=O)c2ccc(NC(=O)Cc3cccs3)cc2)CC1 | i | i | i | -4.67* | i | i | i | i | 50.9*

High-throughput results: PubChem, Johns Hopkins Ion Channel Center
